The source made the active and inactive calls. No cut-off for these calls is given here.
What was measured:
[1] = target: 5-hydroxytryptamine receptor 6 (Homo sapiens) (UniProt P50406); assay: Binding affinity to human recombinant 5-HT6 receptor expressed in CHO cells at 1 uM after 30 mins by radioligand displacement assay relative to control; assay type: cell-based
[2] = target: 5-hydroxytryptamine receptor 2A (Homo sapiens) (UniProt P28223); assay: Binding affinity to human recombinant 5-HT2A receptor expressed in HEK293 cells at 1 uM by radioligand displacement assay relative to control; assay type: cell-based
[3] = target: T1, 5-hydroxytryptamine receptor 7 (Homo sapiens, UniProt P34969); assay: Displacement of [3H]5-HT from human 5-HT7 receptor expressed in HEK293 cells after 30 mins by microbeta counting analysis; assay type: cell-based
[4] = target: T2, 5-hydroxytryptamine receptor 3A (Homo sapiens) (UniProt P46098); assay: Binding affinity to human 5-HT3 receptor at 1 uM by radioligand displacement assay relative to control
T2 sequence (whole entry): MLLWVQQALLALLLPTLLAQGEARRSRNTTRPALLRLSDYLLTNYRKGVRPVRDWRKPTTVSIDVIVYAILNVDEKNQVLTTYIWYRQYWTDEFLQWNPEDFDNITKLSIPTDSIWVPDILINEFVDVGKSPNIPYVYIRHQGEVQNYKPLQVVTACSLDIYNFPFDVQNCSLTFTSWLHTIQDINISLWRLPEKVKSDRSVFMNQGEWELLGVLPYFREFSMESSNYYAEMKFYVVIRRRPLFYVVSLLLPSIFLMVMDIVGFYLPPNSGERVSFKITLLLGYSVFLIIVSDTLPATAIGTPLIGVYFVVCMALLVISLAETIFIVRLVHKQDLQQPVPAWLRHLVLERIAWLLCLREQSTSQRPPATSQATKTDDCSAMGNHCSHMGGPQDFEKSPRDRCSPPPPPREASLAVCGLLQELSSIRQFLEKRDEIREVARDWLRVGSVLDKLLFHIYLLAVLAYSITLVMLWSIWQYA

[5] = target: 5-hydroxytryptamine receptor 5A (Homo sapiens) (UniProt P47898); assay: Displacement of [3H]LSD from human recombinant 5-HT5A receptor expressed in HEK293 cells at 1 uM after 120 mins by scintillation counting analysis relative to control; assay type: cell-based
[6] = target: 5-hydroxytryptamine receptor 1B (Homo sapiens) (UniProt P28222); assay: Binding affinity to recombinant human 5-HT1B receptor expressed in CHO cells at 1 uM by radioligand displacement assay relative to control; assay type: cell-based
[7] = target: 5-hydroxytryptamine receptor 2B (Homo sapiens) (UniProt P41595); assay: Binding affinity to human recombinant 5-HT2B receptor expressed in CHO cells at 1 uM by radioligand displacement assay relative to control; assay type: cell-based
[8] = target: 5-hydroxytryptamine receptor 1D (Rattus norvegicus) (UniProt P28565); assay: Binding affinity to rat recombinant 5-HT1D receptor expressed in CHO cells at 1 uM by radioligand displacement assay relative to control; assay type: cell-based
[9] = target: T3, 5-hydroxytryptamine receptor 1A (Homo sapiens) (UniProt P08908); assay: Displacement of [3H]-8-OH-DPAT from human recombinant 5-HT1A receptor expressed in HEK293 cells at 1 uM by scintillation counting analysis relative to control; assay type: cell-based
T3 sequence (whole entry): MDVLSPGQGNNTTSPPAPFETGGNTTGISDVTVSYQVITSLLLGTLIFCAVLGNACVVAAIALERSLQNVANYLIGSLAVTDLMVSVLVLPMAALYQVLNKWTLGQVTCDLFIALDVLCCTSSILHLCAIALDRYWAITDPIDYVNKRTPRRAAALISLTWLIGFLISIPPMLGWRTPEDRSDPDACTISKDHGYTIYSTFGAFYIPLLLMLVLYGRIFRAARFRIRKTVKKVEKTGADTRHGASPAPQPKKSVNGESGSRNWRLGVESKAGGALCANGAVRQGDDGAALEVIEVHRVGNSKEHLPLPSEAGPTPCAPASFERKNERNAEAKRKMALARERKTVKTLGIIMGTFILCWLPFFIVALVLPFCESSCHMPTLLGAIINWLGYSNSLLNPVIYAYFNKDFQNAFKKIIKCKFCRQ

[10] = target: 5-hydroxytryptamine receptor 4 (Homo sapiens) (UniProt Q13639); assay: Binding affinity to human recombinant 5-HT4E receptor expressed in CHO cells at 1 uM after 30 mins by radioligand displacement assay relative to control; assay type: cell-based
[11] = target: T4, 5-hydroxytryptamine receptor 2C (Homo sapiens) (UniProt P28335); assay: Binding affinity to human recombinant 5-HT2C receptor expressed in HEK293 cells at 1 uM after 30 mins by radioligand displacement assay relative to control; assay type: cell-based
T4 sequence (whole entry): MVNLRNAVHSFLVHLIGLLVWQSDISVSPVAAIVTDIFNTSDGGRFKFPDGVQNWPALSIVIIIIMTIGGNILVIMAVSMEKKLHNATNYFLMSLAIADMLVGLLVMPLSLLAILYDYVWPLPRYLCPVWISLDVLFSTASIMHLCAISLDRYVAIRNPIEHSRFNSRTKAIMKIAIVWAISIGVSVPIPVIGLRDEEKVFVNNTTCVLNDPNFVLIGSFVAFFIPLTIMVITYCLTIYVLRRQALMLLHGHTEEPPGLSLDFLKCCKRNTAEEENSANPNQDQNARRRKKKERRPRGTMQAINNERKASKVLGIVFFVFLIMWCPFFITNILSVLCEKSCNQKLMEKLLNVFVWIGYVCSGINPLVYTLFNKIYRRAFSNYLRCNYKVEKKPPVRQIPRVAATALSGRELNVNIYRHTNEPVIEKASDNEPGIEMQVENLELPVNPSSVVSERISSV

[12] = target: T1, 5-hydroxytryptamine receptor 7; assay: Binding affinity to human recombinant 5-HT7 receptor expressed in CHO cells after 30 mins by radioligand displacement assay; assay type: cell-based
In short: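 Membranes from receptor-expressing cells harvested at 80% confluence, homogenised and pelleted at 48,000 × g for 90 min, then protein-quantified by Bradford. Competition with 5 nmol/L [3H]5-HT and test compound for 30 min at 25 °C in 50 mM Tris-HCl pH 7.4 containing pargyline, 4 mmol/L CaCl2 and 0.05% ascorbic acid. Non-specific binding measured with excess cold 5-HT; bound radioligand separated by filtration. Ki derived from IC50 by Cheng-Prusoff; mean of four determinations in duplicate.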

[13] = target: T1, 5-hydroxytryptamine receptor 7; assay: Agonist activity at human 5-HT7 receptor expressed in CHO cells assessed as stimulation of cAMP accumulation up to 10^-5 M; assay type: functional, cell-based
[14] = target: T1, 5-hydroxytryptamine receptor 7; assay: Antagonist activity at human 5-HT7 receptor expressed in CHO cells assessed as residual 5-HT-stimulated cAMP accumulation at 1 uM relative to control
[15] = target: T1, 5-hydroxytryptamine receptor 7; assay: Antagonist activity at human 5-HT7 receptor expressed in CHO cells assessed as inhibition of 5-HT-stimulated cAMP accumulation by Cheng-Prusoff method; assay type: functional, cell-based
[16] = target: T1, 5-hydroxytryptamine receptor 7; assay: Antagonist activity at human 5-HT7 receptor expressed in CHO cells assessed as inhibition of 5-HT-stimulated cAMP accumulation; assay type: functional, cell-based
[17] = target: T1, 5-hydroxytryptamine receptor 7; assay: Displacement of [3H]5-HT from human 5-HT7 receptor expressed in HEK293 cells at 10^-7 mol/L after 30 mins by microbeta counting analysis; assay type: cell-based
[18] = target: T1, 5-hydroxytryptamine receptor 7; assay: Displacement of [3H]5-HT from human 5-HT7 receptor expressed in HEK293 cells at 10^-5 mol/L after 30 mins by microbeta counting analysis; assay type: cell-based
In short: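 Membranes incubated 30 min at 25 °C with 5 nmol/L [3H]5-HT in 50 mM Tris-HCl pH 7.4 containing pargyline, CaCl2 and ascorbic acid, with the test compound at a single fixed concentration. Non-specific binding with 100 µM cold 5-HT; separation by filtration; result reported as % displacement.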

Chain of 5-hydroxytryptamine receptor 2B (Homo sapiens) (P41595 whole entry): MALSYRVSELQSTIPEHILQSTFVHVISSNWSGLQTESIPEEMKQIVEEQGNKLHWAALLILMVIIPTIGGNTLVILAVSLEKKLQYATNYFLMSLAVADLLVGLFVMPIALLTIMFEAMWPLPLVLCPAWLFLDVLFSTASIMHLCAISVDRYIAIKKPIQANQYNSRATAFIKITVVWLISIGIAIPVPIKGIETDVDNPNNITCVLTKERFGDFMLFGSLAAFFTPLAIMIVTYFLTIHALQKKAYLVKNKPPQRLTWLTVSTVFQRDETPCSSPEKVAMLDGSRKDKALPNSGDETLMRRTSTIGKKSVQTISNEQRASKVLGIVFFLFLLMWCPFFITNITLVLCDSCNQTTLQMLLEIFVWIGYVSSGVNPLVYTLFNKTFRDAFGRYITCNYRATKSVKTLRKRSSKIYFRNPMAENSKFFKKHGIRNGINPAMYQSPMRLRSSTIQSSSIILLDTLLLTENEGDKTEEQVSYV
Chain of 5-hydroxytryptamine receptor 1B (Homo sapiens) (P28222 whole entry): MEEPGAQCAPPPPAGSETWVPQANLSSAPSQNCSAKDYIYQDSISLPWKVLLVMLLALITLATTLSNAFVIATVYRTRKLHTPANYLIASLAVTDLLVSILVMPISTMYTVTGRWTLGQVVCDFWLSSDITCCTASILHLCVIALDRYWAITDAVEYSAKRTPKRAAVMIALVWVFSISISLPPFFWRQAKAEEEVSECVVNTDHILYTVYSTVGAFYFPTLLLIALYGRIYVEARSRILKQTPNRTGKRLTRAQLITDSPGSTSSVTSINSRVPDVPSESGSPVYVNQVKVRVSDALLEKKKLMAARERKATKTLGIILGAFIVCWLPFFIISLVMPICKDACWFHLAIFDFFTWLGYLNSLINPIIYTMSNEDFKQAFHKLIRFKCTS
Chain of 5-hydroxytryptamine receptor 2A (Homo sapiens) (P28223 whole entry): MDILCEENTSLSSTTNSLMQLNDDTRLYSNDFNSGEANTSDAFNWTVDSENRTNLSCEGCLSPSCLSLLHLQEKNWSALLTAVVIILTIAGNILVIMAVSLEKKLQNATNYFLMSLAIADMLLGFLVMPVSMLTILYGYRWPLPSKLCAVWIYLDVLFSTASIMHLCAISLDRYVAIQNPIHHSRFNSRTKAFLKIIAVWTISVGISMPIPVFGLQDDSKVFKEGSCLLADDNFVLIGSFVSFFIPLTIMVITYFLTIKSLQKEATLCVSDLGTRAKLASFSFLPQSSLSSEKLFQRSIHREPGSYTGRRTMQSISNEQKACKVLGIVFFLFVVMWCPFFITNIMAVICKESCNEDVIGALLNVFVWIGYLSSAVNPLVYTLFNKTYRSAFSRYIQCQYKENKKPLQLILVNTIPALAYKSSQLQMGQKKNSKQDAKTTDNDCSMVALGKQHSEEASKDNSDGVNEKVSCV
Chain of 5-hydroxytryptamine receptor 1D (Rattus norvegicus) (P28565 whole entry): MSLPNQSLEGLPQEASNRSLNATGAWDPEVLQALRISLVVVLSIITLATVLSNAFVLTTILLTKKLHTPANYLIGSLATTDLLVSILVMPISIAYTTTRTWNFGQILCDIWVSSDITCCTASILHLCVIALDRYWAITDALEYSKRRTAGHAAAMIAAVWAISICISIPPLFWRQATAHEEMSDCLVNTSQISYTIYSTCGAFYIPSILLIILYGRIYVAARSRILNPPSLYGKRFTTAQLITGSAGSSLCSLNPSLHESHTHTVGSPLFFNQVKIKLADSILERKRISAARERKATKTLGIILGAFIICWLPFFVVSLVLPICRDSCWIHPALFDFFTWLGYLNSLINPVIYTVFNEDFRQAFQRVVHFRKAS
Chain of 5-hydroxytryptamine receptor 6 (Homo sapiens) (P50406 whole entry): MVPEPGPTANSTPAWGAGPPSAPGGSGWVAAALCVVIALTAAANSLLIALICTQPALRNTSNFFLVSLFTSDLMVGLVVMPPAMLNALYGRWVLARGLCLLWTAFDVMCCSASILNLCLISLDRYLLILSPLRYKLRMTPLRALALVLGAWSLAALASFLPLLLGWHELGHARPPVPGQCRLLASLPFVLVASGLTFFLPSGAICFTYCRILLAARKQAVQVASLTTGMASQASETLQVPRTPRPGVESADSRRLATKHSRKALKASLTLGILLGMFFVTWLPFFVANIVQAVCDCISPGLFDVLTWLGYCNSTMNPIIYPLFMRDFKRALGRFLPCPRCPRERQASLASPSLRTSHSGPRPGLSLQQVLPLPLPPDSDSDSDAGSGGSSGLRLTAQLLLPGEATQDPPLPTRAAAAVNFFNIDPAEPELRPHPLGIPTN
Chain of 5-hydroxytryptamine receptor 4 (Homo sapiens) (Q13639 whole entry): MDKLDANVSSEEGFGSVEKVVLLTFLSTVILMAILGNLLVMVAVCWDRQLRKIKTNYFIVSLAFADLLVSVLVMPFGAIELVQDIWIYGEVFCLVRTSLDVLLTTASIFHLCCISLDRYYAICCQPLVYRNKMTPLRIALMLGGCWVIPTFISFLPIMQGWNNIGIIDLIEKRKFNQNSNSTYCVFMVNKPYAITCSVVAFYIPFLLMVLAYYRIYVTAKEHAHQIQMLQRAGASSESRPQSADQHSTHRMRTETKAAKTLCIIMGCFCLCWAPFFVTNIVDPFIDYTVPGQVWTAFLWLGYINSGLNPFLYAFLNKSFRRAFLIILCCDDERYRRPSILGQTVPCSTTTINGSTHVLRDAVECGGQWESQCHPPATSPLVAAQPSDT
T1 sequence (P34969 whole entry): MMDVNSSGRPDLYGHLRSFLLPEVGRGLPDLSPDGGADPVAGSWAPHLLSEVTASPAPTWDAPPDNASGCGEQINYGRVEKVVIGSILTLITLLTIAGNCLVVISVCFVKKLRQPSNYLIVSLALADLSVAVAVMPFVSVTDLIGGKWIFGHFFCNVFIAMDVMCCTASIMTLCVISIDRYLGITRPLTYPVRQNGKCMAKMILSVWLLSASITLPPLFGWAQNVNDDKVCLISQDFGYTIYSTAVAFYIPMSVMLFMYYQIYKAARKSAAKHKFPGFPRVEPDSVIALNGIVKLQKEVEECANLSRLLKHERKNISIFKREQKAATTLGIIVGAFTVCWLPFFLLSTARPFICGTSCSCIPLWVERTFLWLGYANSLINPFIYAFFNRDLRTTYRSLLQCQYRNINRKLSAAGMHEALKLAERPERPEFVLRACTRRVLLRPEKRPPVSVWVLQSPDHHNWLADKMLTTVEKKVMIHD
Chain of 5-hydroxytryptamine receptor 5A (Homo sapiens) (P47898 whole entry): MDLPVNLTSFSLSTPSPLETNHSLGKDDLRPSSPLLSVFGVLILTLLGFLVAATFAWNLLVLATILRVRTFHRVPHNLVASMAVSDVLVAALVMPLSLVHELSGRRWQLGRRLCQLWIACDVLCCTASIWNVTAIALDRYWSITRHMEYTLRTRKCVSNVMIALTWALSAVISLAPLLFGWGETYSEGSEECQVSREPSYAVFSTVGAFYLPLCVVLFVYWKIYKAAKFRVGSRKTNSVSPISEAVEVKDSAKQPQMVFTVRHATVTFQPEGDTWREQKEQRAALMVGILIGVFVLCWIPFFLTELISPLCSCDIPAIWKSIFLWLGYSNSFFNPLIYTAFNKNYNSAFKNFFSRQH

Compound | inhibition [1] | inhibition [2] | Ki [3] | inhibition [4] | inhibition [5] | inhibition [6] | inhibition [7] | inhibition [8] | inhibition [9] | inhibition [10] | inhibition [11] | Ki [12] | Activity [13] | % serotonin response [14] | Kb [15] | IC50 [16] | inhibition [17] | inhibition [18]
Oc1ccc2[nH]cc(CCN3CCN(c4ccccc4)CC3)c2c1 | 18% | 97% | 63.1 nM | 1% | 56% | 11% | 98% | 60% | 95% | 17% | 66% | 63.1 nM |  |  |  |  |  | 
CN(CCCCN1CCN(c2ccccc2)CC1)c1cccc(O)c1 |  |  | 30 nM |  |  |  |  |  |  |  |  |  | inactive | 39% | 57 nM | 540 nM |  | 
Oc1ccc2[nH]cc(CCN3CCN(C4CCCC4)CC3)c2c1 |  |  |  |  |  |  |  |  |  |  |  |  |  |  |  |  | 1% | 
Oc1ccc2[nH]cc(CCN3CCN(c4cccc5ccccc45)CC3)c2c1 | 76% | 100% | 11.6 nM | 15% | 94% | 74% | 98% | 99% | 100% | 7% | 98% | 11.6 nM |  |  |  |  |  | 
CN(C(=O)CCCCCN1CCN(c2cccc3ccccc23)CC1)c1cccc(O)c1 | 71% | 99% | 8.1 nM | 6% | 70% | 69% | 101% | 100% | 99% | 16% | 98% | 8.1 nM |  |  |  |  |  | 
CCCCN1CCN(CCc2c[nH]c3ccc(O)cc23)CC1 |  |  |  |  |  |  |  |  |  |  |  |  |  |  |  |  | -9% | 
CN(CCCN1CCN(c2ccccc2)CC1)c1cccc(O)c1 | 21% | 79% | 20 nM | 5% | 49% | 9% | 75% | 18% | 101% | -5% | 42% | 20 nM |  | 49% |  |  |  | 
CN1C[C@@H](NS(=O)(=O)N(C)C)C[C@@H]2c3cccc4c3c(cn4C)C[C@H]21 |  |  |  |  |  |  |  |  |  |  |  |  |  |  | 16 nM |  |  | 
Oc1ccc2[nH]cc(CCN3CCN(c4ccc(-c5ccccc5)cc4)CC3)c2c1 |  |  |  |  |  |  |  |  |  |  |  |  |  |  |  |  | 10% | 32%
